Here are results for three molecules from publication PMC3689578 (Integrative biology : quantitative biosciences from nano to …, 2012).

Read-outs that look alike come from different tables or passages of the source. Some results are limits rather than exact numbers.

Series [1] has as its target T1, cathepsin G (Homo sapiens, UniProt P08311).
T1 sequence (P08311 21-255): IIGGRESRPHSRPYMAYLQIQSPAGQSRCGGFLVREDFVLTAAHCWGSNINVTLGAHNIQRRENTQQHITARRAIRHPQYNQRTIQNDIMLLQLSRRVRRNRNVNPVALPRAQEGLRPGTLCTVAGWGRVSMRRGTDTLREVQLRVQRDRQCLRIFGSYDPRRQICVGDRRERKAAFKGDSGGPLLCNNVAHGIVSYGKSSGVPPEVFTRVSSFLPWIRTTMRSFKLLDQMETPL
Kind of series: Enzyme cleavage by cathepsin G. The series is classed as biochemical. To be noted: 5 μmol L^−1 peptide, 50 nmol L^−1 enzyme.

The test system of series [2] is clots at the end of the amputated tail tips. Description: In vivo clot imaging after tail amputation. To be noted: 10 nanomoles iv, 24 hours, p = 0.045. On the set-up: species or system wildtype FVB mice. The procedure, abridged:
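Wildtype FVB mouse tails clipped 2.5 mm from the tip. 20 min later, 10 nanomoles cleavable or control probe given i.v. At 24 h, under ketamine/midazolam (80, 5 mg kg−1), tail-tip clots imaged by fluorescence dissecting microscope (ex 620/60, em 700/75). Intensity quantified from images.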

Details of series [3]: species or system mice. To be noted: mouse, in vivo, iv.
Series [4] deals with atherosclerotic plaques. Description: Distribution of fluorescence within sectioned plaques. The series is classed as in vivo, LDLR−/− mice. To be noted: 15 plaques, n = 5 mice, p = 0.023 paired t-test.
For series [5], the system named is atherosclerotic plaques. Kind of series: Aorta and plaque fluorescence sorted by histologic group. The series is classed as in vivo, mice.
Series [6] deals with T2, neutrophil elastase (Homo sapiens, UniProt P08246).
T2 sequence (P08246 30-267): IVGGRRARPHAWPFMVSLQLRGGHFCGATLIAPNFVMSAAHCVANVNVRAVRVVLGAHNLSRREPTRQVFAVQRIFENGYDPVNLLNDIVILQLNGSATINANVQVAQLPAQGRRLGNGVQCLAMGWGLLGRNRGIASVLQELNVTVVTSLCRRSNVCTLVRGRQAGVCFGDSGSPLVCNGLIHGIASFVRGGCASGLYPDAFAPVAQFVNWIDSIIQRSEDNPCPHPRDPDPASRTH
Description: Enzyme cleavage by neutrophil elastase. To be noted: 5 μmol L^−1 peptide, 50 nmol L^−1 enzyme. The series is classed as biochemical.

Series [7] deals with T3, thrombin (Homo sapiens, UniProt P00734). Description: Determination of kcat/Km with thrombin. The series is classed as biochemical. The procedure, abridged:
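Thrombin at 50 nmol L−1 with seven substrate concentrations from 1 to 30 μmol L−1, sampled at 5, 15, 30 and 60 min. Reactions stopped with SDS sample buffer and run on tricine gels. Percent cleavage = (lower band − background)/(lower + upper band − 2×background), uncleaved-substrate value subtracted. Percent × starting concentration gives product. Velocity is the slope of the linear product-versus-time segment. Km and kcat come from the Lineweaver–Burke intercept and slope.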

Series [8] relates to human atheromas. Kind of series: Ex vivo incubation of human carotid endarterectomy specimens. The procedure, abridged:
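Fresh carotid endarterectomy specimens from five patients, held on ice, embedded in 0.5% agarose, cut into 2 mm slices. Slices from the same specimen incubated 1 h in 10 μmol L−1 Cy5-labelled cleavable or control probe; two sections also with 110 or 220 μmol L−1 argatroban. Fluorescence measured on cryosections, background-subtracted. Slices homogenised in SDS sample buffer, centrifuged, supernatant run on gel. Paired t-test.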

The target of series [9] is activated protein C (APC) (Homo sapiens, UniProt P04070). Kind of series: Enzyme cleavage by activated protein C. To be noted: 5 μmol L^−1 peptide, 50 nmol L^−1 enzyme. The series is classed as biochemical.
The subject of series [10] is atherosclerotic plaques. Description: Imaging of carotid plaques after co-injection of two probes. The series is classed as in vivo, LDLR−/− mice. To be noted: rhodamine-labelled DPRSFL–ACPP, two animals. The procedure, abridged:
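LDLR−/− mice (C57BL/6 background) fed 0.5% cholesterol diet for 1–2 years, given rhodamine-labelled test probe plus Cy5-labelled MMP-cleavable probe intravenously. At 6 h, under anaesthesia, the carotid was exposed and imaged by fluorescence dissecting microscope. Carotid bifurcation and aortic arch imaged postmortem (rhodamine ex 560/25, em 607/36; Cy5 ex 620/60, em 700/75). Tissue then frozen for histology.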

Series [11] has as its target factor Xa (Bos taurus, UniProt P00743). Kind of series: Enzyme cleavage by factor Xa. The series is classed as biochemical. To be noted: 5 μmol L^−1 peptide, 50 nmol L^−1 enzyme.
The test system of series [12] is trypsin. Kind of series: Enzyme cleavage by trypsin. To be noted: 5 μmol L^−1 peptide, 50 nmol L^−1 enzyme. The series is classed as biochemical.
Series [13] concerns the target factor XIa (Homo sapiens, UniProt P03951). Description: Enzyme cleavage by factor XIa. The series is classed as biochemical. To be noted: 5 μmol L^−1 peptide, 50 nmol L^−1 enzyme.
For series [14], the target named is T4, factor VIIa (Homo sapiens, UniProt P08709).
T4 sequence (P08709 213-466 limits assumed): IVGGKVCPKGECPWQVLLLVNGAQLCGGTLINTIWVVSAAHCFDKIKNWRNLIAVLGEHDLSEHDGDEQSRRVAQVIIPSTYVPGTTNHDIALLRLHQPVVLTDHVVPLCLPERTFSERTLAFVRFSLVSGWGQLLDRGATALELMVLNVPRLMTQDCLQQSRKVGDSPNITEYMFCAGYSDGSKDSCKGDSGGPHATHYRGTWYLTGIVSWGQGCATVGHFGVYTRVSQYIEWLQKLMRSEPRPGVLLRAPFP
T4 sequence (P08709 61-212 limits assumed): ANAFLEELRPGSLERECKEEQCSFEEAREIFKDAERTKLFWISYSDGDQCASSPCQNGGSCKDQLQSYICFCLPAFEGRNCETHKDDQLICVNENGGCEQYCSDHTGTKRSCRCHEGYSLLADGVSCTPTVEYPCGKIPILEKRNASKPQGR
Description: Enzyme cleavage by factor VIIa. The series is classed as biochemical. To be noted: 5 μmol L^−1 peptide, 50 nmol L^−1 enzyme.

The target in series [15] is T5, factor XIIa (Homo sapiens, UniProt P00748).
T5 sequence (P00748 373-615 limits assumed): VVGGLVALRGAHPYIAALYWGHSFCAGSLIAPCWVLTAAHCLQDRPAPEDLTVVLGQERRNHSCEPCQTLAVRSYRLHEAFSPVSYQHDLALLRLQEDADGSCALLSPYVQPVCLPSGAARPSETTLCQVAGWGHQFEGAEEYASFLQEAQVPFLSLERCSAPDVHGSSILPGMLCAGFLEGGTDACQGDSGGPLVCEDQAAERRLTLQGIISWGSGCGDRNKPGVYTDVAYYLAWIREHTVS
Kind of series: Enzyme cleavage by factor XIIa. The series is classed as biochemical. To be noted: 5 μmol L^−1 peptide, 50 nmol L^−1 enzyme.

The target of series [16] is plasmin (Homo sapiens, UniProt P00747). Kind of series: Enzyme cleavage by plasmin. To be noted: 5 μmol L^−1 peptide, 50 nmol L^−1 enzyme. The series is classed as biochemical.
For series [17], the target named is T3, thrombin. Description: Enzyme cleavage by purified thrombin. The series is classed as biochemical.
In series [18] the test system is chymotrypsin. Kind of series: Enzyme cleavage by chymotrypsin. To be noted: 5 μmol L^−1 peptide, 50 nmol L^−1 enzyme. The series is classed as biochemical.
Series [19] concerns the target T6, Active thrombin in serum (Mus musculus, UniProt P19221).
Series [20] has as its target T6, Active thrombin in serum. Description: biochemical. To be noted: read-out: inhibition of DPRSFL–ACPP proteolysis by serum.
Series [21] has as its target T3, thrombin. To be noted: thrombin activity on native receptor; cited from earlier work.
Where [22] appears, read: 50 nmol L^−1 thrombin, 1 to 30 μmol L^−1 peptide, 5-60 min, gel read-out.

Sequence of factor XIa (P03951 388-625 limits assumed): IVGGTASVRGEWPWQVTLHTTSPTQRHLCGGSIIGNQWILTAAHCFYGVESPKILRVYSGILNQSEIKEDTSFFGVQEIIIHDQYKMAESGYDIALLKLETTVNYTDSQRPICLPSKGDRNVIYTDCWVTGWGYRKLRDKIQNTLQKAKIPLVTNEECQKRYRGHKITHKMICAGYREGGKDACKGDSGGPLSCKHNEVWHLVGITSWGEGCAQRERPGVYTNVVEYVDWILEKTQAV
Sequence of factor XIa (P03951 19-387 limits assumed): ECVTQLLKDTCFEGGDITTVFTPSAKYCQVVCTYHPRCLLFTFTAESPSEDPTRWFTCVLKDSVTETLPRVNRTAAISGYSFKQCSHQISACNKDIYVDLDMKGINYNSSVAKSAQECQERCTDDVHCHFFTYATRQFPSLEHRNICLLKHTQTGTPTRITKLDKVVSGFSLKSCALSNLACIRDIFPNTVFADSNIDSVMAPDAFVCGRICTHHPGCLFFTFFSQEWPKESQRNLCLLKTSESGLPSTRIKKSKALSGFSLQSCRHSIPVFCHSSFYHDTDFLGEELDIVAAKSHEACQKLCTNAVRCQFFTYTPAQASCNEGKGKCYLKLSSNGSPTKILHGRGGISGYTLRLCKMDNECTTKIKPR
Sequence of factor Xa (P00743 234-492 limits assumed): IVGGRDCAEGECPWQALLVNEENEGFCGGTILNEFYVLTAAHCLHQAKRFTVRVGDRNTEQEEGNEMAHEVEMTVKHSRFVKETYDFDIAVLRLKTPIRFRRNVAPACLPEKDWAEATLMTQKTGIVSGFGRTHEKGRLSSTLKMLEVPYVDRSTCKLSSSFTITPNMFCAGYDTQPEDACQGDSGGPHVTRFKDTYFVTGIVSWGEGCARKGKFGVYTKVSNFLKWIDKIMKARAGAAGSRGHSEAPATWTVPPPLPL
Sequence of factor Xa (P00743 41-180 limits assumed): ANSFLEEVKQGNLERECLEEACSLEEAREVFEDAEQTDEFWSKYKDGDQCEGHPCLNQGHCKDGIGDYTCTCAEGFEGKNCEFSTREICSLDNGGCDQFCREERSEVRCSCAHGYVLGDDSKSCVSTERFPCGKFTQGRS
Sequence of plasmin (P00747 581-810 limits assumed, species assumed): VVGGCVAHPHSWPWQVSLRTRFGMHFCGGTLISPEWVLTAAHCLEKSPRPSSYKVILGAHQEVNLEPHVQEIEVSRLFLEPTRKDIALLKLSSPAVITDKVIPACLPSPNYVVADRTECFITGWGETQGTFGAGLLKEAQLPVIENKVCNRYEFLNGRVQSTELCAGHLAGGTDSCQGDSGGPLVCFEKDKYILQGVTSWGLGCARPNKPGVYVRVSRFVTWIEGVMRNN
Sequence of plasmin (P00747 97-580 limits assumed, species assumed): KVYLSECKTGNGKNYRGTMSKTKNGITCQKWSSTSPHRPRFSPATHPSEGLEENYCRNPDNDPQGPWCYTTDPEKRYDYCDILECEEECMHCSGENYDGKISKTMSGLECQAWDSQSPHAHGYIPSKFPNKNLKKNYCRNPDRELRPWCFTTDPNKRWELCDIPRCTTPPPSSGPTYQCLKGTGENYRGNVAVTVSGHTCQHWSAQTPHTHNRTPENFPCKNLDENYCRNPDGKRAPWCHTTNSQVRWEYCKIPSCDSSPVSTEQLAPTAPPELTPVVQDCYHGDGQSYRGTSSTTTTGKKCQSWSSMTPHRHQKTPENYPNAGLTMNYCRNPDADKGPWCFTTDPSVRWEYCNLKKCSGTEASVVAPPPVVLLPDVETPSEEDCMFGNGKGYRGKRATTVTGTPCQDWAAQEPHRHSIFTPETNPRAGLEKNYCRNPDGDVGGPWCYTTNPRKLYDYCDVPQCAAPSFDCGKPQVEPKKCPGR
Sequence of activated protein C (APC) (P04070 212-461 limits assumed): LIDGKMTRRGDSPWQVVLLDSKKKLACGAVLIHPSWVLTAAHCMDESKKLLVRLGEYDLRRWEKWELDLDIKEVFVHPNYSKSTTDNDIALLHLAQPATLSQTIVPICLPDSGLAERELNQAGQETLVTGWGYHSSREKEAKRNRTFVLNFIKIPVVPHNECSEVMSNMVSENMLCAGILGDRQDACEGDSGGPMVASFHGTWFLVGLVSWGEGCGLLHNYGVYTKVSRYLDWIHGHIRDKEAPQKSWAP
Sequence of activated protein C (APC) (P04070 43-197 limits assumed): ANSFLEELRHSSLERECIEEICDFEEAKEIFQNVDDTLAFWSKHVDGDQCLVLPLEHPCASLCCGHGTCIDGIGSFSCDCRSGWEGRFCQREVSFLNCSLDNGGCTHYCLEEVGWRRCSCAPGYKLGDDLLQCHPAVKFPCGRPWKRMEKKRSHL

As to “Suc-e8-O-DPRSFL-r9-c(Cy5 or rhodamine)-CONH2 [DPRSFL–ACPP]”, in [1], the “cleavage by cathepsin G” value is given as “no cleavage”. In addition, in [2], the “fold increase in clot fluorescence intensity compared to mPEG–ACPP” value is listed as 2.4 fold. Further, the whole blood half-life in series [3] was 17 ± 5 min. Further, the “uptake in hypocellular (DAPI poor) region versus cellular rich exterior” value in series [4] was “statistically greater”. Further, in series [5] (n = 3, p = 0.007 vs Group 1), the “fluorescence intensity of individual plaques, Group 2” value turned out to be 43.7 ± 7.5. Moreover, the “whole aorta fluorescence per pixel, Group 2 (more advanced plaques)” value in series [5] (n = 4, p = 0.02 vs Group 1) is reported as 24.4 ± 3.6. Moreover, the “fluorescence intensity of individual plaques, Group 1” value in series [5] (n = 11) came to 17.0 ± 9.3. Further, in series [5] (n=12), the “whole aorta fluorescence per pixel, Group 1 (less advanced plaques)” value turned out to be 7.8 ± 3.0. The “cleavage by neutrophil elastase” value in series [6] is on record as “no cleavage”. Further, in series [7] (setting [22]), the Km – broadly, the substrate concentration at which the rate is half of its maximum – turned out to be 15 µM and the kcat – broadly, the maximal rate divided by the concentration of active sites – was found to be 0.3 s⁻¹. For the same molecule, the kcat/Km (as a rule, the turnover number divided by the Michaelis constant) in series [7] (from kcat and Km) came to 21000 M⁻¹ s⁻¹. Besides, the “greater cleavage product retained compared to control ACPP” value in series [8] (freshly resected human atheromas bathed in probe) is on record as 63%. The “cleavage by human atheromas (gel electrophoresis of homogenates)” value in series [8] (slices homogenized in SDS sample buffer after incubation) is reported as “cleaved”. Also, the “cleavage by APC” value in series [9] is “no cleavage”. Also, the “uptake relative to co-injected Cy5–PLGLAG–ACPP within the same plaques” value in series [10] is given as “much higher”. Moreover, the “cleavage by factor Xa” value in series [11] is “able to cleave”. Also, the cleavage by trypsin entry in series [12] is recorded as “able to cleave”. In addition, the “cleavage by factor XIa” value in series [13] is listed as “no cleavage”. Further, in [14], the “cleavage by factor VIIa” value is on record as “no cleavage”. The “cleavage by factor XIIa” value in [15] is recorded as “no cleavage”. Besides, in series [16], the cleavage by plasmin entry is reported as “able to cleave”. Also, the “cleavage by purified thrombin” value in series [17] (5 μmol L^−1 peptide, 50 nM thrombin, 20 min, 37 °C, triplicate) was “efficiently cleaved”. Further, in series [18], the cleavage by chymotrypsin result is listed as “able to cleave”. Moreover, in series [19], the cleavage by serum result is on record as “rapidly cleaved”.

For the molecule `CC1CNc2c(cccc2S(=O)(=O)N[C@@H](CCCNC(=N)N)C(=O)N2CC[C@@H](C)C[C@@H]2C(=O)O)C1` (some centres unmarked) [argatroban, reference compound], the inhibition at 4 µg/mL in [20] and in series [17] (read-out: inhibition of DPRSFL–ACPP cleavage by thrombin) was > 90% throughout. In addition, the “reduction in fluorescence intensity relative to DPRSFL–ACPP alone” value in series [8] (110 or 220 μmol L^−1 argatroban, two atheroma specimens) is reported as 76.6 ± 13.4%.

B1: native PAR-1 receptor: native proteinase activated receptor 1, thrombin substrate (protein, UniProt P25116 42-425, looked up)
Proteinase-activated receptor …: SFLLRNPNDKYEPFWEDEEKNESGLTEYRLVSINKSSPLQKQLPAFISEDASGYLTSSWLTLFVPSVYTGVFVVSLPLNIMAIVVFILKMKVKKPAVVYMLHLATADVLFVSVLPFKISYYFSGSDWQFGSELCRFVTAAFYCNMYASILLMTVISIDRFLAVVYPMQSLSWRTLGRASFTCLAIWALAIAGVVPLLLKEQTIQVPGLNITTCHDVLNETLLEGYYAYYFSAFSAVFFFVPLIISTVCYVSIIRCLSSSAVANRSKKSRALFLSAAVFCIFIICFGPTNVLLIAHYSFLSHTSTTEAAYFAYLLCVCVSSISCCIDPLIYYYASSECQRYVYSILCCKESSDPSSYNSSGQLMASKMDTCSSNLNNSIYKKLLT
On to B1, for which the kcat/Km in [21] was 7.6e+06 M⁻¹ s⁻¹.
